Measurements reported in ChEMBL document CHEMBL1141586, “Design and optimization of imidazole derivatives as potent CXCR3 antagonists” (Bioorg Med Chem Lett, 2008).
Converted amounts (≈) assume the structure as drawn.

Columns and labels:
[1] = molecular target: T1, C-X-C chemokine receptor type 3 (Homo sapiens, UniProt P49682); assay: Displacement of [125I]IP10 from human recombinant CXCR3 receptor expressed in IL2-activated human PBMC in presence of plasma
T1 sequence (P49682 whole entry): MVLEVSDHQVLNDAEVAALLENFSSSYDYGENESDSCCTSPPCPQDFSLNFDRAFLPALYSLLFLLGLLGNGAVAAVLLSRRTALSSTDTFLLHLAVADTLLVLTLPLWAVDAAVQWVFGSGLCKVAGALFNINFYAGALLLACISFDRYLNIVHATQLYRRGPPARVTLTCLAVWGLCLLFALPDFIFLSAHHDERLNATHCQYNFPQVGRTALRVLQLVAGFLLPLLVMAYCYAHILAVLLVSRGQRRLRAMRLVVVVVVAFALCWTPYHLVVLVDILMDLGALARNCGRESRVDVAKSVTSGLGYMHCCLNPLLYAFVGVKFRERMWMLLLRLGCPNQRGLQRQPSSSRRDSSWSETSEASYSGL
Summary of the method: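 PBMC were activated for 14 days with anti-CD3 mAb and recombinant human IL-2, then co-incubated with antagonist and recombinant human 125I-IP10 for 2 h at room temperature in EDTA-anticoagulated human plasma (from frozen stocks). Cells were filter-harvested and bound radioactivity counted by scintillation. IC50 is the mean of three experiments.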

[2] = molecular target: T1, C-X-C chemokine receptor type 3; assay: Displacement of [125I]IP10 from human recombinant CXCR3 receptor expressed in IL2-activated human PBMC
[3] = Oral bioavailability in rat at 2 mg/kg; format: ADME, organism-based; settings: in vivo
[4] = Mean residence time in rat at 2 mg/kg, po; format: ADME, organism-based; design: dose 2 mg/kg, route oral; settings: in vivo
[5] = Mean residence time in rat at 0.5 mg/kg, iv; format: ADME, organism-based; design: dose 0.5 mg/kg, route intravenous; settings: in vivo
Summary of the method: (§1)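 Rats given a single intravenous dose of 0.5 mg/kg; clearance, AUC and mean residence time derived from plasma exposure; n = 2 animals.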

[6] = test system: Liver microsomes; assay: Metabolic stability in human liver microsomes assessed as decrease in glutathione conjugate formation; format: ADME, Microsome; design: scale not given: the % may be the effect or the level left
[7] = test system: Rattus norvegicus; assay: Clearance in rat at 0.5 mg/kg, iv; format: ADME, organism-based; design: dose 0.5 mg/kg, route intravenous; settings: in vivo; summary of the method: as §1
[8] = molecular target: T2, C-X-C chemokine receptor type 3 (Homo sapiens) (UniProt P49682); assay: Antagonist activity at human CXCR3 receptor assessed as ITAC-induced cellular migration in PBMC in presence of plasma; format: functional
T2 sequence (whole entry): T1 sequence (P49682 whole entry)

[9] = test system: Rattus norvegicus; assay: AUC in rat at 0.5 mg/kg, iv; format: ADME, organism-based, Plasma; design: dose 0.5 mg/kg, route intravenous; settings: in vivo; summary of the method: as §1
[10] = AUC in rat at 2 mg/kg, po; format: ADME, organism-based; design: dose 2 mg/kg, route oral; settings: plasma
[11] = Solubility at pH 7.4; format: physicochemical; settings: buffer
Summary of the method: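 10 mM DMSO stock added to pH 7.4 assay buffer, final DMSO about 1%. Compound concentration in the supernatant is measured.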

[12] = Membrane permeability by PAMPA assay; format: ADME; settings: read-out: permeability
Summary of the method: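 PAMPA: passive permeation across an artificial phospholipid bilayer membrane; result expressed in 10^-6 cm/s.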

SMILES	IC50 [1] [nM]	IC50 [2] [nM]	Activity [8] [nM]	other results
CCOc1ccc(-n2cc(-c3ccccc3)nc2[C@@H](C)N(CCS(=O)(=O)CC)C(=O)Cn2ccc(C(F)(F)F)n2)cc1	1120	40		
CCOc1ccc(-n2cc(-c3ccccc3)nc2[C@@H](C)N(C[C@H]2CCCN2)C(=O)Cc2ccc(F)c(C(F)(F)F)c2)cc1	36	46		
CCOCCN(C(=O)Cc1ccc(F)c(C(F)(F)F)c1)[C@H](C)c1nc(-c2ccccc2)cn1-c1ccc(OCC)cc1	202	11		
CCOc1ccc(-n2cc(-c3ccccc3)nc2[C@@H](C)N(CCS(=O)(=O)CC)C(=O)Cn2cc(-c3ccccc3)nn2)cc1	49	5.6		
CCOc1ccc(-n2cc(-c3ccccc3)nc2[C@@H](C)N(Cc2ccccn2)C(=O)Cc2ccc(F)c(C(F)(F)F)c2)cc1	1180	80		
CCS(=O)(=O)CCN(C(=O)Cc1ccc(F)c(C(F)(F)F)c1)[C@H](C)c1nc(C2CC2)c(C(F)F)n1-c1ccc(C#N)cc1	18	12	20	bioavailability [3]: 48%; MRT [4]: 2.4 h; MRT [5]: 0.9 h; Activity [6]: 0%; CL [7]: 36.7 mL/min/kg; AUC [9]: 237 ng·h/mL; AUC [10]: 456 ng·h/mL
CCOc1ccc(-n2cc(-c3ccccc3)nc2[C@@H](C)N(CCS(=O)(=O)CC)C(=O)Cn2nnc(C3CC3)n2)cc1	1660	44		
CCOc1ccc(-n2cc(-c3ccccc3)nc2[C@@H](C)N(CCS(=O)(=O)CC)C(=O)Cn2nnc(-c3ccc(F)cc3)n2)cc1	47	5		
CCS(=O)(=O)CCN(C(=O)Cc1ccc(F)c(C(F)(F)F)c1)[C@H](C)c1nc(C2CC2)c(C(F)(F)F)n1-c1ccc(C#N)cc1	45	19	268	Activity [6]: 0%
CCOc1ccc(-n2cc(-c3ccccc3)nc2[C@@H](C)N(CCS(=O)(=O)CC)C(=O)Cn2nnc(-c3ccccc3)n2)cc1	69	9.4		
CCOc1ccc(-n2cc(-c3ccccc3)nc2[C@@H](C)N(C[C@@H]2CCCN2)C(=O)Cc2ccc(F)c(C(F)(F)F)c2)cc1	20	11		
CCOc1ccc(-n2cc(-c3ccccc3)nc2[C@@H](C)N(CCS(=O)(=O)CC)C(=O)Cn2cnc(-c3ccccc3)c2)cc1	24	4.8		
CCOc1ccc(-n2cc(-c3ccccc3)nc2[C@@H](C)N(CCS(=O)(=O)CC)C(=O)Cn2nnc(-c3ccc(C(F)(F)F)cc3)n2)cc1	19	2.1		
CCOc1ccc(-n2cc(-c3ccccc3)nc2[C@@H](C)N(CCS(=O)(=O)CC)C(=O)Cc2ccc(OC(F)(F)F)cc2)cc1	45	7.1		
CCOc1ccc(-n2cc(-c3ccccc3)nc2[C@@H](C)N(Cc2cccnc2)C(=O)Cc2ccc(F)c(C(F)(F)F)c2)cc1	91	11		
CCOc1ccc(-n2cc(-c3ccccc3)nc2[C@@H](C)N(Cc2ccncc2)C(=O)Cc2ccc(F)c(C(F)(F)F)c2)cc1	129	35		
CCOc1ccc(-n2cc(-c3ccccc3)nc2[C@@H](C)N(C[C@@H]2CCCN2C)C(=O)Cc2ccc(F)c(C(F)(F)F)c2)cc1	31	6.4		
CCOc1ccc(-n2cc(-c3ccccc3)nc2[C@@H](C)N(C[C@H]2CCCN2C)C(=O)Cc2ccc(F)c(C(F)(F)F)c2)cc1	81	14		
CCOc1ccc(-n2ccnc2[C@@H](C)N(Cc2cccnc2)C(=O)Cc2ccc(F)c(C(F)(F)F)c2)cc1		1800		

More lines, main results first:

IC50 [1] [nM]	IC50 [2] [nM]	Activity [8] [nM]	SMILES	other results
21	2.5	100	CCS(=O)(=O)CCN(C(=O)Cc1ccc(F)c(C(F)(F)F)c1)[C@H](C)c1nc(C(C)(C)C)cn1-c1ccc(C#N)cc1	
10000	752		CCS(=O)(=O)CCN(C(=O)Cc1ccc(F)c(C(F)(F)F)c1)[C@H](C)c1nc(C2CC2)c(-c2ccccc2)n1-c1ccc(C#N)cc1	
276	72		CCS(=O)(=O)CCN(C(=O)Cc1ccc(F)c(C(F)(F)F)c1)[C@H](C)c1nc(C2CC2)c(C#N)n1-c1ccc(C#N)cc1	Activity [6]: 0%
33	10	113	CCS(=O)(=O)CCN(C(=O)Cc1ccc(F)c(C(F)(F)F)c1)[C@H](C)c1nc(C2CC2)c(CO)n1-c1ccc(C#N)cc1	Activity [6]: 1%
24	7.8	80	CCS(=O)(=O)CCN(C(=O)Cc1ccc(F)c(C(F)(F)F)c1)[C@H](C)c1nc(C2CC2)c(Cl)n1-c1ccc(C#N)cc1	bioavailability [3]: 26%; MRT [4]: 5.4 h; MRT [5]: 1.3 h; Activity [6]: 0%; CL [7]: 38.3 mL/min/kg; AUC [9]: 219; AUC [10]: 225 ng·h/mL
14	0.7	10	CCS(=O)(=O)CCN(C(=O)Cc1ccc(F)c(C(F)(F)F)c1)[C@H](C)c1nc(-c2ccccc2)cn1-c1ccc(C#N)cc1	bioavailability [3]: 3%; solubility [11]: 0.5 µg/mL (≈ 0.816 µM); MRT [4]: 0.9 h; MRT [5]: 0.3 h; Papp [12]: 0.9 ×10⁻⁶ cm/s; CL [7]: 91.7 mL/min/kg; AUC [9]: 92 ng·h/mL; AUC [10]: 11 ng·h/mL
19	2.6	54	CCS(=O)(=O)CCN(C(=O)Cc1ccc(F)c(C(F)(F)F)c1)[C@H](C)c1nc(C(C)C)cn1-c1ccc(C#N)cc1	
4.5	0.4		CCOc1ccc(-n2cc(-c3ccccc3)nc2[C@@H](C)N(CCS(=O)(=O)CC)C(=O)Cc2ccc(F)c(C(F)(F)F)c2)cc1	
37	6.6	53	CCS(=O)(=O)CCN(C(=O)Cc1ccc(F)c(C(F)(F)F)c1)[C@H](C)c1nc(C2CC2)cn1-c1ccc(C#N)cc1	bioavailability [3]: 16%; solubility [11]: 32 µg/mL (≈ 55.5 µM); MRT [4]: 2.4 h; MRT [5]: 1 h; Papp [12]: 5.1 ×10⁻⁶ cm/s; Activity [6]: 44%; CL [7]: 55 mL/min/kg; AUC [9]: 149 ng·h/mL; AUC [10]: 95 ng·h/mL
43	4	33	CCS(=O)(=O)CCN(C(=O)Cc1ccc(F)c(C(F)(F)F)c1)[C@H](C)c1nc(-c2ccccn2)cn1-c1ccc(C#N)cc1	
28	8	119	CCS(=O)(=O)CCN(C(=O)Cc1ccc(F)c(C(F)(F)F)c1)[C@H](C)c1nc(C2CC2)c(CF)n1-c1ccc(C#N)cc1	
16	3.2	29	CCc1c(C2CC2)nc([C@@H](C)N(CCS(=O)(=O)CC)C(=O)Cc2ccc(F)c(C(F)(F)F)c2)n1-c1ccc(C#N)cc1	Activity [6]: 14%
29	2.3	91	CCS(=O)(=O)CCN(C(=O)Cc1ccc(F)c(C(F)(F)F)c1)[C@H](C)c1nc(-c2cccnc2)cn1-c1ccc(C#N)cc1	
22	3.8	45	C=Cc1c(C2CC2)nc([C@@H](C)N(CCS(=O)(=O)CC)C(=O)Cc2ccc(F)c(C(F)(F)F)c2)n1-c1ccc(C#N)cc1	Activity [6]: 8%
18	2.4		CCOc1ccc(-n2cc(-c3ccccc3)nc2[C@@H](C)N(CCCS(=O)(=O)CC)C(=O)Cc2ccc(F)c(C(F)(F)F)c2)cc1	
